Among the data in ChEMBL document CHEMBL1151230, “Cytotoxic triterpenoids from Acridocarpus vivy from the Madagascar rain forest” (J Nat Prod, 2004) are IC50 values, retold here.

SMILES strings stand for the structures. In brackets after ≈: the same amount, converted by molar mass.

The assay deals with A2780. Briefly: Cytotoxicity against human A2780 cells. Type of assay: functional, cell-based. The essentials:
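Growth inhibition of the human ovarian cancer line A2780. IC50 is the concentration giving 50% inhibition of growth, reported in µg/mL. Actinomycin D served as positive control. Run at Virginia Polytechnic Institute following an earlier published procedure.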
In general, IC50 refers to the concentration that gives 50% inhibition. `COc1cc(O)c2c(=O)cc(-c3ccc(O)c(OC)c3)oc2c1` [VELUTIN] returned an IC50 above 20 µg/mL.

`CC1(C)CC[C@]2(C(=O)O)CC[C@]3(C)C(=CC[C@@H]4[C@@]5(C)CC[C@H](O)C(C)(C)[C@@H]5CC[C@]43C)[C@@H]2C1` [OLEANOLIC_ACID] came in with an IC50 of 8 µg/mL (≈ 17.5 µM).

`CC1(C)C=C2[C@H]3CC[C@@H]4[C@@]5(C)CCC(=O)[C@](C)(CO)[C@@H]5CC[C@@]4(C)[C@]3(C)CC[C@@]2(C(=O)O)CC1` returned an IC50 of 15.9 µg/mL (≈ 33.8 µM).

For the compound `CC(=O)OC[C@@]1(C)C(=O)CC[C@@]2(C)[C@H]1CC[C@]1(C)[C@@H]2CC[C@@H]2C3=CC(C)(C)CC[C@]3(C(=O)O)CC[C@]21C`, the IC50 worked out at 11.6 µg/mL (≈ 22.6 µM).

Compound `CC(=O)O[C@@H]1CC[C@]2(C)[C@H]3CC[C@@H]4C5=CC(C)(C)CC[C@]5(C(=O)O)CC[C@@]4(C)[C@]3(C)CC[C@H]2C1(C)C` yielded an IC50 of 15.3 µg/mL (≈ 30.7 µM).

In turn, `C[C@H]1[C@H](C)CC[C@]2(C(=O)O)CC[C@]3(C)C(=CC[C@@H]4[C@@]5(C)CC[C@H](O)C(C)(C)[C@@H]5CC[C@]43C)[C@H]12` [URSOLIC ACID] showed an IC50 of 9.2 µg/mL (≈ 20.1 µM).

`CC1(C)C=C2[C@H]3CC[C@@H]4[C@@]5(C)CCC(=O)C(C)(C)[C@@H]5CC[C@@]4(C)[C@]3(C)CC[C@@]2(C(=O)O)CC1` [MORONIC ACID] came in with an IC50 of 13.1 µg/mL (≈ 28.8 µM).

For `CC1(C)C=C2[C@H]3CC[C@@H]4[C@@]5(C)CCC(=O)[C@](C)(C=O)[C@@H]5CC[C@@]4(C)[C@]3(C)CC[C@@]2(C(=O)O)CC1`, half-maximal inhibition (IC50) required 0.7 µg/mL (≈ 1.49 µM).

In the case of `COc1cc(O)c2c(=O)cc(-c3ccc(O)cc3)oc2c1` [GENKWANIN], the IC50 is above 20 µg/mL.
